Assay results reported in paper PMC12709234 (RSC Advances, 2025).

Legend:
[1] = system: P-glycoprotein (human MDR1); assay: Permeability on MDCKII-hMDR1 cell monolayers; assay type: in vitro ADME, canine; details: dog, MDCK-MDR1, pH 7.4
Method in brief: (§1)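 MDCKII cells overexpressing human MDR1 were seeded on 96-well inserts (0.25 × 10^6 cells per mL) and grown 3 days to confluence. Monolayers were equilibrated 30 min in DPBS pH 7.4 with 1% DMSO. Test compound (10 µM) with lucifer yellow (100 µM, integrity marker) was applied apical-to-basolateral and basolateral-to-apical for 60 min at 37 °C with agitation. Both compartments, plus donor at start, were quantified by LC-MS/MS.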

[2] = system: MDCKII-hMDR1 cell monolayers; assay: Permeability on MDCKII-hMDR1 cell monolayers; assay type: in vitro ADME, canine; details: MDCKII-hMDR1
Method in brief: as §1

[3] = Metabolic stability in mouse liver microsomes; assay type: in vitro ADME; details: 1 µM, scaled from in vitro clearance
Method in brief: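 Mouse liver microsomes were incubated in duplicate with test compound (final 1 µM, <0.1% DMSO) in 50 mM phosphate pH 7.4 at 37 °C for 1 h, with and without an NADPH regenerating system. Samples were taken at 0, 10, 20, 30, 45 and 60 min, quenched with ACN/MeOH (2:1) plus internal standard and analysed by LC-MS/MS. t1/2 came from non-linear regression; Clint was derived from it and normalized to protein. Scaling used 52.5 mg protein/g liver, 85.7 g liver/kg and LBF 131 mL min−1 kg−1.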

[4] = system: human tumor cell lines (Capan-1, HCT-116, LN-229, NCI-H460, DND-41, HL-60, K562, Z-138); assay: Antiproliferative assays, panel of human tumor cell lines; assay type: cell-based
Method in brief: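 Cells from ATCC (DND-41 from DSMZ) were grown in medium with 10% FBS in 384-well plates. Adherent lines were plated overnight first: Capan-1 at 500 and HCT-116, NCI-H460 and LN-229 at 1500 cells/well. Suspension lines were seeded onto compound: HL-60, K-562 and Z-138 at 2500 and DND-41 at 5500 cells/well. Seven concentrations, 100–0.006 µM, from DMSO stocks, 72 h. […] At least two independent experiments.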

Bcl-2 = details: read-out: IC50 (Bcl-2); PDB 6QGK, CHEMBL4438456; cited from earlier work

For `FC(F)(F)c1cc(OCc2cc(-c3ccccc3)no2)c2ccccc2n1` [Compound 7a, 3-Phenyl-5-(((2-(trifluoromethyl)quinolin-4-yl)oxy)methyl)isoxazole], the Papp A→B at 60 min, 10 µM [1] was under 0.1 ×10⁻⁶ cm/s, the Papp B→A at 60 min, 10 µM [1] was 0.1 ×10⁻⁶ cm/s and the Permeability classification [2] was “low to moderate”. The “% LBF predicted in vivo hepatic clearance” value (from here on “% LBF predicted”) [3] was 74 % LBF.

Compound `FC(F)(F)c1cc(OCc2cc(-c3ccccn3)no2)c2ccccc2n1` [Compound 7b, 3-(Pyridin-2-yl)-5-(((2-(trifluoromethyl)quinolin-4-yl)oxy)methyl)isoxazole] has a Papp A→B at 60 min, 10 µM [1] of 6.5 ×10⁻⁶ cm/s, a Papp B→A at 60 min, 10 µM [1] of 4.6 ×10⁻⁶ cm/s and an efflux ratio at 60 min, 10 µM [1] of 0.7. The Efflux classification [2] was “low”, the Permeability classification [2] was “low to moderate” and the “antiproliferative activity (in words)” value ([4]; all evaluated human tumor cell lines) was “did not exhibit any antiproliferative effects”. The “% LBF predicted” value [3] was 87 % LBF.

For `c1ccc(-c2cc(CNc3cccc4cccnc34)on2)cc1` [Compound 8a, 3-Phenyl-5-((quinolin-8-yl-azaneyl)methyl)isoxazole], the Papp A→B at 60 min, 10 µM [1] was 1.7 ×10⁻⁶ cm/s, the Permeability classification [2] was “low to moderate” and the “% LBF predicted” value [3] was over 97 % LBF.

Work on `c1ccc(-c2cc(CNc3cccc4cccnc34)on2)nc1` [Compound 8b, N-((3-(Pyridin-2-yl)isoxazol-5-yl)methyl)quinolin-8-amine] yielded a Papp A→B at 60 min, 10 µM [1] of 17.2 ×10⁻⁶ cm/s, a Papp B→A at 60 min, 10 µM [1] of 27.8 ×10⁻⁶ cm/s and a Papp at 60 min, 10 µM [1] of over 10 ×10⁻⁶ cm/s. The efflux ratio at 60 min, 10 µM [1] was 1.6, the Efflux classification [2] was “low” and the Permeability classification [2] was “High”. The “% LBF predicted” value [3] was 96 % LBF.

For `FC(F)(F)c1ccc(-c2cc(CNc3cccc4cccnc34)on2)cc1` [Compound 8c, N-((3-(4-(Trifluoromethyl)phenyl)isoxazol-5-yl)methyl)quinolin-8-amine], the Papp A→B at 60 min, 10 µM [1] was under 0.1 ×10⁻⁶ cm/s, the Papp B→A at 60 min, 10 µM [1] was under 0.1 ×10⁻⁶ cm/s and the Permeability classification [2] was “Low/—”.

For `Clc1ccc(-c2cc(CNc3cccc4cccnc34)on2)c(Cl)c1` [Compound 8d, N-((3-(2,4-Dichlorophenyl)isoxazol-5-yl)methyl)quinolin-8-amine], the Papp A→B at 60 min, 10 µM [1] was under 0.1 ×10⁻⁶ cm/s, the Papp B→A at 60 min, 10 µM [1] was under 0.1 ×10⁻⁶ cm/s and the Permeability classification [2] was “Low/—”. For the same compound, the “% LBF predicted” value [3] was 51 % LBF.

Work on `N#Cc1ccc(-c2cc(CNc3cccc4cccnc34)on2)cc1` [Compound 8e, 4-(5-((Quinolin-8-ylamino)methyl)isoxazol-3-yl)benzonitrile] yielded a Papp A→B at 60 min, 10 µM [1] of 3.6 ×10⁻⁶ cm/s, a Papp B→A at 60 min, 10 µM [1] of 3.1 ×10⁻⁶ cm/s and an efflux ratio at 60 min, 10 µM [1] of 0.9. The Efflux classification [2] was “low”, the Permeability classification [2] was “Moderate” and the “% LBF predicted” value [3] was 55 % LBF.

Work on `N/C(=N\O)c1ccc(-c2cc(CNc3cccc4cccnc34)on2)cc1` [Compound 8f, (Z)-N′-hydroxy-4-(5-((quinolin-8-ylamino)methyl)isoxazol-3-yl)benzimidamide] yielded a Papp A→B at 60 min, 10 µM [1] of 15 ×10⁻⁶ cm/s, a Papp B→A at 60 min, 10 µM [1] of 13.7 ×10⁻⁶ cm/s and a Papp at 60 min, 10 µM [1] of over 10 ×10⁻⁶ cm/s. For the same compound, the efflux ratio at 60 min, 10 µM [1] was 0.9, the Efflux classification [2] was “low” and the Permeability classification [2] was “High”. For the same compound, the IC50 ([4]; Homo sapiens, read-out: IC50 values against DND-41, HL-60, Z-138 and Capan-1) was 2100 to 4700 nM and the “% LBF predicted” value [3] was 53 % LBF.

In the case of `CCCCN(CCCC)C(=O)c1cc(C)n(-c2ccccc2C(=O)N2Cc3ccccc3C[C@H]2CN)n1` [Compound J1Q, (S)-1-(2-(3-(aminomethyl)-1,2,3,4-tetrahydroisoquinoline-2-carbonyl)phenyl)-N,N-dibutyl-5-methyl-1H-pyrazole-3-carboxamide], the IC50 (Bcl-2) is given as 1300 nM.
